In one assay the test system is L5178Y. The experiment in a line: Antiproliferative activity against mouse L5178Y cells after 24 hrs by MTT assay. The class given is functional, cell-based. To be noted: Mus musculus, L5178Y, 24 h; read-out: IC50. The procedure, abridged: (§1)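 Microplate MTT proliferation read-out, scored against untreated controls; each experiment run in triplicate.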
A further assay relates to K562. Briefly: Antiproliferative activity against human K562 cells up to 365 uM after 24 hrs by MTT assay. The class given is functional, cell-based. For orientation: Tetrazolium assays rely on reduction of a dye to a coloured formazan, in cell work by metabolically active cells.
The subject of assay [1] is A2780. Briefly: Antiproliferative activity against human A2780 cells after 24 hrs by MTT assay. It is filed as functional, cell-based. To be noted: Homo sapiens, A2780, 24 h; read-out: IC50. Summed up:
as §1

For assay [2], the system named is A2780. Briefly: Antiproliferative activity against human cisplatin resistant A2780 cells after 24 hrs by MTT assay. The class given is functional, cell-based. Particulars: Homo sapiens, A2780, 24 h; read-out: IC50; call rule not given here. The procedure, abridged:
as §1

Assay [3] concerns the target RAC-alpha serine/threonine-protein kinase (Homo sapiens, UniProt P31749). Briefly: Inhibition of recombinant AKT1 assessed as 33Pi incorporation after 60 mins by scintillation counting. The procedure, abridged: (§2)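 Recombinant kinase with GSK3(14-27) substrate in 70 mM HEPES-NaOH pH 7.5, 3 mM MgCl2, 3 mM MnCl2, Na-orthovanadate, 1.2 mM DTT, PEG, 1 µM [γ-33P]-ATP. Incubated 30 °C, 60 min, stopped with 2% H3PO4, washed with 0.9% NaCl, 33Pi counted. IC50 from residual activity over 10 concentrations in singlicate.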

Assay [4] has as its target ALK tyrosine kinase receptor (Homo sapiens, UniProt Q9UM73). Briefly: Inhibition of recombinant ALK assessed as 33Pi incorporation after 60 mins by scintillation counting. Summed up:
(§3)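 Tyrosine kinases assayed on poly(Glu,Tyr) in 70 mM HEPES-NaOH pH 7.5, 3 mM MgCl2, 3 mM MnCl2, orthovanadate, 1.2 mM DTT, PEG, 1 µM [γ-33P]-ATP; 30 °C for 60 min, then 2% H3PO4 stop, saline wash, 33Pi scintillation. IC50 derived from residual activity at 10 concentrations in singlicate.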

Assay [5] addresses NUAK family SNF1-like kinase 1 (Homo sapiens, UniProt O60285). The experiment in a line: Inhibition of recombinant ARK5 assessed as 33Pi incorporation after 60 mins by scintillation counting. Summed up: (§4)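 Kinase reaction uses RBER-CHKtide as substrate in HEPES-NaOH pH 7.5 (70 mM) with 3 mM each MgCl2 and MnCl2, orthovanadate, 1.2 mM DTT, PEG and 1 µM [γ-33P]-ATP. Run at 30 °C for 60 min, quenched in 2% H3PO4, saline-washed, scintillation-counted. Residual activity at 10 concentrations (singlicate) gives IC50.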

For another assay, the target named is Aurora kinase B (Homo sapiens, UniProt Q96GD4). Briefly: Inhibition of recombinant Aurora-b assessed as 33Pi incorporation after 60 mins by scintillation counting. The procedure, abridged: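 Substrate tetra(LRRWSLG) with recombinant Aurora-B. Buffer is 70 mM HEPES-NaOH pH 7.5, 3 mM MgCl2, 3 mM MnCl2, orthovanadate, 1.2 mM DTT, PEG, with 1 µM [γ-33P]-ATP. After 60 min at 30 °C, 2% H3PO4 stop, NaCl washes, 33Pi counted. IC50 fitted from 10 singlicate concentrations.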

The target of assay [6] is Tyrosine-protein kinase receptor UFO (Homo sapiens, UniProt P30530). The experiment in a line: Inhibition of recombinant AXL assessed as 33Pi incorporation after 60 mins by scintillation counting. The procedure, abridged:
as §3

In another assay the target is Focal adhesion kinase 1 (Homo sapiens, UniProt Q05397). Briefly: Inhibition of recombinant FAK assessed as 33Pi incorporation after 60 mins by scintillation counting. Summed up: as §3
The target of assay [7] is Insulin-like growth factor 1 receptor (Homo sapiens, UniProt P08069). The experiment in a line: Inhibition of recombinant IGF1-R assessed as 33Pi incorporation after 60 mins by scintillation counting. The procedure, abridged:
as §3

The target in assay [8] is Dual specificity mitogen-activated protein kinase kinase 1 (Homo sapiens, UniProt Q02750). Briefly: Inhibition of wild type MEK1 assessed as 33Pi incorporation after 60 mins by scintillation counting. The procedure, abridged:
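ERK2-KR is the substrate for wild-type MEK1 in 70 mM HEPES-NaOH pH 7.5 containing 3 mM MgCl2, 3 mM MnCl2, orthovanadate, 1.2 mM DTT, PEG and 1 µM [γ-33P]-ATP. Reaction runs 60 min at 30 °C and is stopped with 2% H3PO4; incorporated 33Pi is counted after washing. IC50 comes from 10 concentrations tested once each.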

The target in assay [9] is Hepatocyte growth factor receptor (Homo sapiens, UniProt P08581). Briefly: Inhibition of wild type MET assessed as 33Pi incorporation after 60 mins by scintillation counting. Summed up: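 Wild-type MET phosphorylates poly(Ala,Glu,Lys,Tyr) in HEPES-NaOH pH 7.5 (70 mM) with 3 mM MgCl2, 3 mM MnCl2, orthovanadate, 1.2 mM DTT, PEG, 1 µM [γ-33P]-ATP, at 30 °C for 60 min. Stop with 2% H3PO4, wash, scintillation count. IC50 from residual activity at 10 singlicate concentrations.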

Assay [10] has as its target Serine/threonine-protein kinase Nek2 (Homo sapiens, UniProt P51955). The experiment in a line: Inhibition of recombinant NEK2 assessed as 33Pi incorporation after 60 mins by scintillation counting. Summed up:
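NEK2 reaction on RB-CTF substrate. Contains 70 mM HEPES-NaOH pH 7.5, 3 mM MgCl2/MnCl2, orthovanadate, 1.2 mM DTT, PEG and 1 µM [γ-33P]-ATP. Incubation is 30 °C, 60 min, followed by 2% H3PO4 stop, 0.9% NaCl washes and 33Pi scintillation counting. IC50 from 10 concentrations in singlicate.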

Assay [11] deals with Serine/threonine-protein kinase Nek6 (Homo sapiens, UniProt Q9HC98). Briefly: Inhibition of recombinant NEK6 assessed as 33Pi incorporation after 60 mins by scintillation counting. The procedure, abridged: as §2
The target of assay [12] is Serine/threonine-protein kinase pim-1 (Homo sapiens, UniProt P11309). Briefly: Inhibition of recombinant PIM1 assessed as 33Pi incorporation after 60 mins by scintillation counting. The procedure, abridged: as §2
Assay [13] addresses Serine/threonine-protein kinase PLK1 (Homo sapiens, UniProt P53350). The experiment in a line: Inhibition of recombinant PLK1 assessed as 33Pi incorporation after 60 mins by scintillation counting. Summed up: as §4
Assay [14] concerns the target Serine/threonine-protein kinase N1 (Homo sapiens, UniProt Q16512). Briefly: Inhibition of recombinant PRK1 assessed as 33Pi incorporation after 60 mins by scintillation counting. The procedure, abridged:
as §4

The target in assay [15] is Proto-oncogene tyrosine-protein kinase Src (Homo sapiens, UniProt P12931). Briefly: Inhibition of recombinant SRC assessed as 33Pi incorporation after 60 mins by scintillation counting. The procedure, abridged: as §3
Assay [16] deals with Vascular endothelial growth factor receptor 2 (Homo sapiens, UniProt P35968). Briefly: Inhibition of recombinant VEGF-R2 assessed as 33Pi incorporation after 60 mins by scintillation counting. Summed up: as §3
A further assay has as its system HUVEC. Briefly: Inhibition of VEGF-A induced HUVEC cell sprouting after 24 hrs by angiogenesis assay. The class given is functional, cell-based. Particulars: Homo sapiens. Summed up: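 HUVEC spheroids (500 cells, formed overnight in hanging drops) embedded in collagen gel. Compound plus VEGF-A (25 ng/mL final) added after 30 min; 37 °C for 24 h, then paraformaldehyde fixation. Mean cumulative sprout length of 10 random spheroids per point; seven concentrations, 10 µM to 10 nM, in singlicate for IC50.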

The term IC50 denotes the point on the concentration scale where inhibition reaches its midpoint.

Chain of Serine/threonine-protein kinase N1 (Q16512 whole entry): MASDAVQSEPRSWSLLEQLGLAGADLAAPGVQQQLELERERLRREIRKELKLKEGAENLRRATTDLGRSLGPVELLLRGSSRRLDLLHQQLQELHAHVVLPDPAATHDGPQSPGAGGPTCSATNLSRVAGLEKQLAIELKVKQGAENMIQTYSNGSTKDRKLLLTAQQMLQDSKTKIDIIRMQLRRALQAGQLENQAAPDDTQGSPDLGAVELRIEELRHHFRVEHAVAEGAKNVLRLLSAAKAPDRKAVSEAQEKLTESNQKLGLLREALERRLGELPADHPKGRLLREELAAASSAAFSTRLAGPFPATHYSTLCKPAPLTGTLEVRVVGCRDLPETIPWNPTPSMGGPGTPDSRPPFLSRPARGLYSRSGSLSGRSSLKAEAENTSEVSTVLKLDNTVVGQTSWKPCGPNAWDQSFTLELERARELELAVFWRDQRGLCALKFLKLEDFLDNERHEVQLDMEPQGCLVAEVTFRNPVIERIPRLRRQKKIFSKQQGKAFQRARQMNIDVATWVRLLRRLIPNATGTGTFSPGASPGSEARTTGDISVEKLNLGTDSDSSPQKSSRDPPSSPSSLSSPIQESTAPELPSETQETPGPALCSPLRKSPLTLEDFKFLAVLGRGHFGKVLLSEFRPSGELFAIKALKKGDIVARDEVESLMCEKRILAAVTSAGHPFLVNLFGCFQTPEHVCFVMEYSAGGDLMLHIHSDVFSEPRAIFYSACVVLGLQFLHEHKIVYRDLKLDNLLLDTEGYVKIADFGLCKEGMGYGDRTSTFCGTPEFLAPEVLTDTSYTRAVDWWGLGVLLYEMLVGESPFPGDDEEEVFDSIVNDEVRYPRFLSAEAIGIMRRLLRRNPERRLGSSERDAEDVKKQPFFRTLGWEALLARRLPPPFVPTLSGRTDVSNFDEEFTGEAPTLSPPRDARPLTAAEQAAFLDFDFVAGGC
Chain of Hepatocyte growth factor receptor (P08581 whole entry): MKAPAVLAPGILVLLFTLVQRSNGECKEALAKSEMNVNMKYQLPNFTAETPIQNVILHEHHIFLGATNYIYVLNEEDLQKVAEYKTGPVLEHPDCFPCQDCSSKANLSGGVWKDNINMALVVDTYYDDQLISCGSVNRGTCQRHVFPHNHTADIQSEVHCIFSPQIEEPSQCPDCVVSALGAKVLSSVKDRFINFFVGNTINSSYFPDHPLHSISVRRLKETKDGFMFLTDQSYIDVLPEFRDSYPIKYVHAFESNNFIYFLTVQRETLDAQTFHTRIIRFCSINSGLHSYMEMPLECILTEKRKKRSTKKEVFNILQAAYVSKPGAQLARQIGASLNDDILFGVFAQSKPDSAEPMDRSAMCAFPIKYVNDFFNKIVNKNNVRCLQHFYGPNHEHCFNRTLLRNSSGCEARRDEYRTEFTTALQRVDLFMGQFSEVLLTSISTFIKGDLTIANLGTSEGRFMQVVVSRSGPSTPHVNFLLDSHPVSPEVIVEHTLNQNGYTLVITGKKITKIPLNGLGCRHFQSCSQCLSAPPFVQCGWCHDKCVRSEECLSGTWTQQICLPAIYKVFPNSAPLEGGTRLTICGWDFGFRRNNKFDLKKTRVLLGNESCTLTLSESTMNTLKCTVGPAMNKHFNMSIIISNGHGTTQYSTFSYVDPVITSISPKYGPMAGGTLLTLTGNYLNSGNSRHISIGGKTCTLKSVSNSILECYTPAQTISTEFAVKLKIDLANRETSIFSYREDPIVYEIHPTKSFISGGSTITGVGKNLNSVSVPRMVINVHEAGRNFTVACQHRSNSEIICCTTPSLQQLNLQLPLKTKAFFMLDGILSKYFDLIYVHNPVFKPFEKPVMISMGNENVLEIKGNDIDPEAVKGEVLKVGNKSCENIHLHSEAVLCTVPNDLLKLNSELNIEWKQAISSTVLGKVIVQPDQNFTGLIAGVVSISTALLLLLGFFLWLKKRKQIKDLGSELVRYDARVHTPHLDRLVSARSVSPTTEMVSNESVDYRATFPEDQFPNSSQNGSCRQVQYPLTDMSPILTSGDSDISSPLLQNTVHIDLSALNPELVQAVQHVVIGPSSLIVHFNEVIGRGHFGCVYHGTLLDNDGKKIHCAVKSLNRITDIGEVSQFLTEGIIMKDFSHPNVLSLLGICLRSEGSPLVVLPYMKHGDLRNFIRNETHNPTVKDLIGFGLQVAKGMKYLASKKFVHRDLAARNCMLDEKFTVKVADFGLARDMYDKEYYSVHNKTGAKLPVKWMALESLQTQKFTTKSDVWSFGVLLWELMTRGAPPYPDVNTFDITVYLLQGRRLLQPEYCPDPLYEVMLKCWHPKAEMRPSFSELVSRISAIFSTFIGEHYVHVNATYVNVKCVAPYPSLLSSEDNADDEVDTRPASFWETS
Chain of NUAK family SNF1-like kinase 1 (O60285 whole entry): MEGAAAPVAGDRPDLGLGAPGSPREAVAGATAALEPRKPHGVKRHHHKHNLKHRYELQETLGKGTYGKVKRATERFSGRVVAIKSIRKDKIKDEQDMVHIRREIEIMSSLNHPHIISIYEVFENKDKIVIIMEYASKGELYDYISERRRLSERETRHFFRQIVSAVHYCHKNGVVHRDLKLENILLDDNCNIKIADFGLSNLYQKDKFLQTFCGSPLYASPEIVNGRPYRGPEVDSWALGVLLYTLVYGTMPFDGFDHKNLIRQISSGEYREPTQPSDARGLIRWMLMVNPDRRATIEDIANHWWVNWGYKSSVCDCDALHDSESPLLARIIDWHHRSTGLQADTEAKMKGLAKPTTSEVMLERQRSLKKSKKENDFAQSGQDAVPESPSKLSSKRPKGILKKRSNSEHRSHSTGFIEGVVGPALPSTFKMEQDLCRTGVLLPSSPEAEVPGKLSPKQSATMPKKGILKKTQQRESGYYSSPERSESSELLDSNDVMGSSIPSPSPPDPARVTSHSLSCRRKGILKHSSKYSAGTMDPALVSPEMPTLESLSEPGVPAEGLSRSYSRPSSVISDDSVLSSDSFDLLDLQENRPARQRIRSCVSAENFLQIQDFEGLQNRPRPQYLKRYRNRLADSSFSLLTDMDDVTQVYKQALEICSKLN
Chain of Proto-oncogene tyrosine-protein kinase Src (P12931 2-536 limits assumed): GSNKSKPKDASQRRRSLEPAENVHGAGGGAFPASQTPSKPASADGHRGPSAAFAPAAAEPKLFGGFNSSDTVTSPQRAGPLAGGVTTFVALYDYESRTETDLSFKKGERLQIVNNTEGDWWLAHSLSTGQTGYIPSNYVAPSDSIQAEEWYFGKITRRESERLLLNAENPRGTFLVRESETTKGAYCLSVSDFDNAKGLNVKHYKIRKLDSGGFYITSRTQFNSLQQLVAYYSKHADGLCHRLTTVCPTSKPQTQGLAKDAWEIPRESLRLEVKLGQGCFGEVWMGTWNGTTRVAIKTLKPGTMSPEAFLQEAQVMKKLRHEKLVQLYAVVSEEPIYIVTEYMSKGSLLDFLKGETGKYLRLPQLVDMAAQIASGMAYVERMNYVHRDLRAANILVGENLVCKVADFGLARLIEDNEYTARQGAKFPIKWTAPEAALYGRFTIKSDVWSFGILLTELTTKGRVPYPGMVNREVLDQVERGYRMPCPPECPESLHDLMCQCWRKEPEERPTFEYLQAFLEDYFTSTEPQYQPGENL
Chain of Aurora kinase B (Q96GD4 whole entry): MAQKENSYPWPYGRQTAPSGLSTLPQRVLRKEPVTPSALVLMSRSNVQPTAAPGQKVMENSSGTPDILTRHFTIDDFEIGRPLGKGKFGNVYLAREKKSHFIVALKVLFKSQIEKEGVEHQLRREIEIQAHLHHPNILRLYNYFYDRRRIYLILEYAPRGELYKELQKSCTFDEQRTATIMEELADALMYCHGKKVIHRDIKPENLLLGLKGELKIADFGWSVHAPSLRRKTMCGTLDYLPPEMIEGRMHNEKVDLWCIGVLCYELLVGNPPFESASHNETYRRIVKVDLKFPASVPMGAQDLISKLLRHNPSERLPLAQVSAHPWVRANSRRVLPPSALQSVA
Chain of Serine/threonine-protein kinase PLK1 (P53350 whole entry): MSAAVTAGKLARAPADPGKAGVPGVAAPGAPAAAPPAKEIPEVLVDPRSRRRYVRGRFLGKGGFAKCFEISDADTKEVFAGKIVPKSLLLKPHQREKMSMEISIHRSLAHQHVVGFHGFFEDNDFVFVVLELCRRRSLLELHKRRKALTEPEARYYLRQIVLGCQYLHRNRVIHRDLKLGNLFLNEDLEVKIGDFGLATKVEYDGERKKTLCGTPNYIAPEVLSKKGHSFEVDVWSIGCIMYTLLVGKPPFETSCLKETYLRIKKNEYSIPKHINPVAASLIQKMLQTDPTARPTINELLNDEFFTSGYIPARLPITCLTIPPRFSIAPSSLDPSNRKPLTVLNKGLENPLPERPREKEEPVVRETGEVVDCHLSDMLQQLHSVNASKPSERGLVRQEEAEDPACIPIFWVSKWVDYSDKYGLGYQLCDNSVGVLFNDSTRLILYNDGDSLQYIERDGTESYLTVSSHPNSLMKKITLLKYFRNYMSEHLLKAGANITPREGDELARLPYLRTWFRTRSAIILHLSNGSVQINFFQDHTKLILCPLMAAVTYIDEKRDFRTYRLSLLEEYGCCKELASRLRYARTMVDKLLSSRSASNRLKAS
Chain of Dual specificity mitogen-activated protein kinase kinase 1 (Q02750 whole entry): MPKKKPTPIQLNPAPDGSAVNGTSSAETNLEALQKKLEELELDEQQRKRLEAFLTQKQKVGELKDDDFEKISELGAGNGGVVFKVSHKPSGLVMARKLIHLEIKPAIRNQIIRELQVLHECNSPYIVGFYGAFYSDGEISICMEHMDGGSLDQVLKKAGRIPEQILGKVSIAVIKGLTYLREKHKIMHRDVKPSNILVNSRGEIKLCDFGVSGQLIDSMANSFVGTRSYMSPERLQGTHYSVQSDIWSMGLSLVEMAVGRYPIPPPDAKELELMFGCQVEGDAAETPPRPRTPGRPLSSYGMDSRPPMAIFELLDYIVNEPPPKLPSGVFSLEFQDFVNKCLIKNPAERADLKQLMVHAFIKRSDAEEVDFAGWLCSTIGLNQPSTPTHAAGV

In the case of `Cc1c(O)c(O)cc2oc3cc(O)cc(O)c3c(=O)c12` [ANOMALIN A], the IC50 with L5178Y was 0.4 µM; in the assay on K562, “Not Active”; with A2780 [1], 4.34 µM; in the assay on A2780 [2] it was 26 µM; in assay [3], > 100 µM; in assay [4], 1.1 µM. In addition, the IC50 in assay [5] is 15.6 µM; at Aurora kinase B, 0.5 µM; in assay [6], 6.6 µM; on Focal adhesion kinase 1, 15.2 µM; in assay [7] it was 8.6 µM; in assay [8], > 100 µM. Also, the IC50 in assay [9] was found to be 4.4 µM; in assay [10], 83.9 µM; in assay [11] it was 67.8 µM; in [12], 0.3 µM; in assay [13], 8.8 µM; in assay [14], 45.3 µM. Further, the IC50 in [15] worked out at 12.9 µM; in [16], 0.8 µM; in the assay on HUVEC it was 1.8 µM.

The values above are taken from ChEMBL document CHEMBL1811781, “Arthrinins A-D: novel diterpenoids and further constituents from the sponge derived fungus Arthrinium sp” (Bioorg Med Chem, 2011).
